Assay results from different studies.
Lines come from different studies, so protocols differ.
HTR2B: 5-hydroxytryptamine receptor 2B (HTR2B, Homo sapiens, UniProt P41595)
DHFR: Dihydrofolate reductase (DHFR, Homo sapiens, UniProt P00374)
FAAH: Fatty-acid amide hydrolase 1 (FAAH, Homo sapiens, UniProt O00519)
HTR2C: 5-hydroxytryptamine receptor 2C (HTR2C, Homo sapiens, UniProt P28335)
TOP2A: DNA topoisomerase 2-alpha (TOP2A, Homo sapiens, UniProt P11388)

`c1ccc(O[C@H]2CCN(Cc3ccc(-c4ccn[nH]4)o3)C2)cc1` has an IC50 of 15.6 µM (HTR2B; calcium signal; antagonist).
For `S=C(NN=Cc1ccc(N2CCCCC2)cc1)Nc1ccc(Cl)cc1`, the IC50 was 18.4 µM (DHFR; enzyme activity; inhibitor).
`O=C(Nc1ccc(-c2cccc3ncccc23)cc1)C1CCN(S(=O)(=O)c2ccccc2Cl)CC1` has an IC50 of 0.0196 µM (FAAH; enzyme activity; inhibitor; fluorescence).
The IC50 of `S=C(NN=Cc1ccc(N2CCCCC2)cc1)Nc1cccc(Br)c1` is reported as 30.2 µM (DHFR; enzyme activity; inhibitor).
`Cc1ccccc1NC(=O)C=Cc1ccc(O)c(O)c1` has an IC50 of 1.1 µM (DHFR; enzyme activity; inhibitor; absorbance).
`O=C(c1cc(C2CCNC2)[nH]n1)N1CCC(c2cccc(Cl)c2)C1` (stereo not drawn) gave an IC50 of 8.5 µM (HTR2C; calcium signal; antagonist).
For `Fc1ccc(NC(=S)NN=Cc2ccc(N3CCCCC3)cc2)cc1`, the IC50 was 24.6 µM (DHFR; enzyme activity; inhibitor).
The IC50 of `Cc1[nH]c2ccccc2c1C(=O)C(C)N1CCC(c2nccn2C)C1` (stereo not drawn) is reported as 2.61 µM (HTR2C; calcium signal; antagonist).
`O=c1nc(SCc2cc(F)cc(C(F)(F)F)c2)nc(SCc2cccc(C(F)(F)F)c2)[nH]1` has an IC50 of 14.5 µM (TOP2A; enzyme activity; inhibitor).
With `S=C(NN=Cc1ccc(N2CCCCC2)cc1)NC1CCCCC1` the IC50 was 41.2 µM (DHFR; enzyme activity; inhibitor).
The IC50 of `Cc1nc(CSc2nc(SCc3ccc(C(F)(F)F)cc3)nc(=O)[nH]2)cs1` is reported as 64.7 µM (TOP2A; enzyme activity; inhibitor).
For `CC(=O)Nc1ccc(Nc2nc(-c3sc(N)nc3C)cs2)cc1`, the IC50 was over 10 µM (Lysyl oxidase homolog 1 (LOXL1, Homo sapiens, UniProt Q08397); enzyme activity; inhibitor; fluorescence; with preincubation).
With `O=C(C=Cc1ccc(O)c(O)c1)Oc1cccc2cccnc12` the IC50 was 13 µM (DHFR; enzyme activity; inhibitor; absorbance).
With `CC1CC2CN(C(C)C(=O)c3c[nH]c4ccccc34)CCN2C1` (stereo not drawn) the IC50 was 2.25 µM (HTR2B; calcium signal; antagonist).
`COc1ccc(NC(=S)NN=Cc2ccc(N3CCCCC3)cc2)cc1` gave an IC50 of 44.6 µM (DHFR; enzyme activity; inhibitor).
The IC50 of `O=C(Nc1ccc(-c2ccc3cccnc3c2)cc1)C1CCN(S(=O)(=O)c2ccccc2Cl)CC1` is reported as 0.0105 µM (FAAH; enzyme activity; inhibitor; fluorescence).
With `S=C(NN=Cc1ccc(N2CCCCC2)cc1)Nc1ccc(Br)cc1` the IC50 was 26.1 µM (DHFR; enzyme activity; inhibitor).
With `O=C(C=Cc1ccc(O)c(O)c1)OCc1ccccc1` the IC50 was 12.6 µM (DHFR; enzyme activity; inhibitor; absorbance).
`O=c1nc(SCc2cc(F)cc(C(F)(F)F)c2)nc(SCc2ccc3ccccc3n2)[nH]1` gave an IC50 of 18.6 µM (TOP2A; enzyme activity; inhibitor).
For `O=C(Nc1ccc(-c2ccc3ccccc3n2)cc1)C1CCN(S(=O)(=O)c2ccccc2Cl)CC1`, the IC50 was 0.0035 µM (FAAH; enzyme activity; inhibitor; fluorescence).
For `CC1CCC(C(C)C)C(OC(=O)C=Cc2ccc(O)c(O)c2)C1` (stereo not drawn), the IC50 was 0.182 µM (DHFR; enzyme activity; inhibitor; absorbance).
The IC50 of `O=C1CC(CCNCc2ccc(-c3cccc(Br)c3)o2)CN1` (stereo not drawn) is reported as 8.62 µM (HTR2B; calcium signal; antagonist).
`Cc1ccc(CNC(=S)NN=Cc2ccc(N3CCCCC3)cc2)cc1` has an IC50 of 33.9 µM (DHFR; enzyme activity; inhibitor).
`CC(C)c1ccc(CSc2nc(SCc3ccc4sccc4c3)[nH]c(=O)n2)cc1` has an IC50 of 14.2 µM (TOP2A; enzyme activity; inhibitor).
For `Cc1[nH]c2ccccc2c1SCCNC(=O)C1NCCC1C1CC1` (stereo not drawn), the IC50 was 5.36 µM (HTR2B; calcium signal; antagonist).
With `O=c1nc(SCc2ccc(C(F)(F)F)cc2)nc(SCc2ccc3sccc3c2)[nH]1` the IC50 was 16.3 µM (TOP2A; enzyme activity; inhibitor).
The IC50 of `NCC1Cc2cc(F)ccc2N(C(=O)Cc2cc(F)ccc2Br)C1` (stereo not drawn) is reported as 43.4 µM (HTR2C; calcium signal; antagonist).
`O=[N+]([O-])c1cccc(NC(=S)NN=Cc2ccc(N3CCCCC3)cc2)c1` gave an IC50 of 13.7 µM (DHFR; enzyme activity; inhibitor).
`Nc1ccccc1OC(=O)C=Cc1ccc(O)c(O)c1` gave an IC50 of 16.9 µM (DHFR; enzyme activity; inhibitor; absorbance).
For `Oc1cc(CN2CCN3CCCCC3C2)c2ccccc2c1` (stereo not drawn), the IC50 was 0.586 µM (HTR2B; calcium signal; antagonist).
